# b-catenin transl = beta-catenin nuclear translocation modulation | AID 1665 | nuclear translocation activity, % at 5 µM | 190,000 tested, 0.3% active | HeLa beta-catenin nuclear translocation, immunofluorescence imaging;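 active = nuclear translocation activity above 50% at 5 µM, with a well cell count of 50 or more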;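 also: per-cell ratio of nuclear to cytoplasmic median beta-catenin stain intensity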
#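 System: HeLa cells, endogenous beta-catenin; compound dosing: 5 µM primary single dose, 0.1% DMSO, 0.02–20 µM confirmation series; incubation: 24 h compound exposure at 37°C, 5% CO2; signal: beta-catenin immunofluorescence imaging with DAPI; evaluation: % activation, nuclear-to-cytoplasmic median beta-catenin signal ratio per cell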
# NPY-Y1 PAM-ag = potentiates or activates human NPY-Y1 receptor; P25929; NPY-Y1 expressing cells, potentiator/agonist activation; activation, % at 3.6 µM; 220,000 tested, 0.37% active; AID 1304; in the data active = activation above about 33%, passing the limit was not always enough;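 also: cells stimulated with NPY at EC10 then isoproterenol at EC100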
# Target sequence (P25929 whole entry, looked up): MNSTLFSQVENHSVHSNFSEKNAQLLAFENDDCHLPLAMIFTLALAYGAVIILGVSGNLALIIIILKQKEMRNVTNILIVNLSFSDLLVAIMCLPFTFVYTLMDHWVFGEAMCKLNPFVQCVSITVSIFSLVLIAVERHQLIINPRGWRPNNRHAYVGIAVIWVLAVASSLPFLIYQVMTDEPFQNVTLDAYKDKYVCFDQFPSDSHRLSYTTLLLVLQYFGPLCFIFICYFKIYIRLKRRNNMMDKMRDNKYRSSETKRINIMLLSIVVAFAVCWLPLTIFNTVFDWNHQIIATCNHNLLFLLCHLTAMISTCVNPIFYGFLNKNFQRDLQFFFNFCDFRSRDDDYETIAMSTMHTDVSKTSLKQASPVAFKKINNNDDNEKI
# NPY-Y2 antag = blocks the human neuropeptide Y Y2 receptor | P49146 | NPY-Y2 expressing cells, antagonist mode | inhibition, % at 2.7 µM | 140,000 tested, 0.99% active | AID 793
# NPY-Y1 antag = blocks the human neuropeptide Y Y1 receptor; AID 1040; 200,000 tested, 1% active; HEK293-CNG Y1 cells, membrane potential fluorescence; NPY at EC95, then isoproterenol; inhibition, % at 3.6 µM;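 active = inhibition above the campaign mean inhibition of all tested compounds plus 3 SD, cut at about 20% in these data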
#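 Material: Y1- and CNG-channel-expressing HEK293 cells / Probe or stimulus: NPY 25 nM then isoproterenol 1 µM plus Ro 20-1724 25 µM / Doses: 3.6 µM single dose, DMSO 0.4% / Schedule: compound incubation 1 h at room temperature, readout 45 min post-stimulation / Signal: membrane potential fluorescence / Benchmarks: isoproterenol-only wells as full block versus NPY-plus-isoproterenol wells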
# MT stabilize HCS = microtubule stabilization, imaging screen; AID 2205; HeLa tubulin immunostaining HCS, 24 h; share of cells brighter than vehicle mean+2SD; % tubulin-high responders, % at 10 µM; 200,000 tested, 0.83% active;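 active = plate Z-score above 3 for both tubulin-high and condensed-nucleus cell shares, with cell loss under 80%, at 10 µM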;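 also: anti alpha tubulin signal scored within the nucleus-defined area of each cell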
# NPY-Y2 PAM-ag = potentiators or agonists of human neuropeptide Y receptor Y2 | cells expressing NPY-Y2, potentiator/agonist read-out | P49146 | AID 1359 | activation, % at 3.6 µM | 220,000 tested, 0.45% active; in the data active = activation above about 27%;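 also: cells stimulated with NPY near EC25 plus isoproterenol at EC100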
# NPY-Y1 ant conf = human NPY-Y1 antagonism, confirmation | shares compounds with NPY-Y1 antag | HEK293-CNG NPY-Y1, membrane potential fluorescence, cAMP; NPY challenge against isoproterenol-raised cAMP | inhibition, % at 3.6 µM | 1,200 tested, 21% active | AID 1254; in the data active = inhibition above about 20%
# NPY-Y2 antag ct = human NPY-Y2 antagonism in NPY-Y1 counter-screen; shares compounds with NPY-Y1 antag; HEK293 NPY-Y2 CNG membrane potential fluorescence; cells given NPY, then isoproterenol; inhibition, % at 3.6 µM; 1,200 tested, 28% active
# Hits are given with their value; . = inactive; / = no result shown. Only some compounds are listed: those with a hit (about 2.6% of all), similar ones and a draw of the others. Rule as the data show it, unless noted: active = inhibition above about 17%; inactive = the rest.
SMILES,b-catenin transl,NPY-Y1 PAM-ag,NPY-Y2 antag,NPY-Y1 antag,MT stabilize HCS,NPY-Y2 PAM-ag,NPY-Y1 ant conf,NPY-Y2 antag ct
CC(=O)N1CCC(N(CCN2CCOCC2)C(=S)Nc2ccccc2C)CC1,.,.,.,.,.,.,/,/
CCOc1ccc(N=C(NN)c2ccc3ccccc3n2)cc1,.,.,.,24,.,.,.,.
COc1cc(COCC(O)CN2CCN(CCN3C(=O)c4cccc5cccc(c45)C3=O)CC2)cc(OC)c1OC (centres undefined),.,.,.,.,.,.,/,/
COCCCN1CCN(C2Cc3ccccc3Sc3ccc(Cl)cc32)CC1 (centres undefined),.,.,.,26,.,.,.,.
CCCCCC(=O)Nc1ccccc1N1CCOCC1,.,.,.,.,.,.,/,/
COC(=O)c1cc(-c2cccc(OC)c2)on1,.,.,.,27.1,.,.,.,.
S=C(NCc1ccccc1)Nc1cccc(Cl)c1,.,.,.,.,.,.,/,/
COc1ccc2c(c1)CCc1c-2nc2ccccc2c1N1CCOCC1,.,.,/,/,/,.,/,/
COc1nc(OC)nc(N2CCC(C(=O)Nc3cccc4ccccc34)CC2)n1,.,.,.,35.0,.,.,.,.
COC(=O)c1cc2c(ccn2-c2ccc(F)cc2)n1Cc1ccc(OC)cc1,.,.,.,24.5,.,.,.,.
O=C(COC(=O)CCSc1ccc(Cl)cc1)NCc1ccccc1,/,.,.,21.8,.,.,.,.
COc1cccc(C(=O)Nc2c[nH]c(=O)[nH]c2=O)c1,.,.,/,/,/,.,/,/
CCC(C)(C(=O)NC1CCCCC1)N(Cc1ccco1)C(=O)CNC(=O)c1ccccc1 (centres undefined),.,.,.,.,.,.,/,/
CC(C)CCNC(=O)/C=C/c1ccc(Br)cc1,.,.,.,20,.,.,.,.
CCn1cc(C(=O)OCC(=O)OC2CC(C)CCC2C(C)C)c(=O)c2ccc(C)nc21 (centres undefined),.,.,.,21,.,.,.,.
CCOC(=O)C1CCN(S(=O)(=O)c2c(C)n[nH]c2C)CC1,.,.,.,.,.,.,/,/
OCCNc1cc(Cl)ncn1,.,.,/,/,/,.,/,/
CCN(CC)S(=O)(=O)c1ccc2c(c1)nc(CCC(=O)Nc1ccccc1Cc1ccccc1)n2CC,.,.,.,.,.,.,/,/
CCC1=Nc2cc(C(=O)O)ccc2Sc2ccc(Cl)cc21,.,.,.,69,.,.,.,.
COc1ccc(C(=O)NC(=S)Nc2ccc(CN3CCCCC3)cc2)cc1Cl,.,.,/,28,.,.,.,23
COc1ccc(C2=NOC(C(=O)NCc3cccs3)C2)cc1 (centres undefined),/,.,.,.,.,.,/,/
O=C(Cc1ccccc1)Nc1ccccc1N1CCN(c2ccccc2)CC1,/,.,.,22,.,.,.,.
O=C(Nc1cccc(Cl)c1)OCc1cn(-c2ccc(Cl)cc2)nn1,.,.,.,20.4,.,.,.,.
CCCCCCCn1c2c(c(=N)c3ccccc31)CCC2,.,.,/,66,.,.,60,62
COc1ccc(-c2cc(C(F)(F)F)n3nc(C(=O)NCc4ccco4)cc3n2)cc1,.,.,.,24.5,.,.,.,.
SMILES,b-catenin transl,NPY-Y1 PAM-ag,NPY-Y2 antag,NPY-Y1 antag,MT stabilize HCS,NPY-Y2 PAM-ag,NPY-Y1 ant conf,NPY-Y2 antag ct
Cc1ccc(-c2n[nH]c(=S)n2/N=C/c2c(C)nn(-c3ccccc3)c2C)cc1,.,.,.,.,.,.,/,/
O=C(COC(=O)CCSc1ccc(Cl)cc1)NCc1ccc(Cl)cc1,.,.,.,.,.,.,/,/
CC(=O)CSc1nnc(-c2ccc3c(c2)OCO3)o1,.,.,.,21,.,.,.,.
CCC(C)(C(=O)NC1CCCC1)N(Cc1ccco1)C(=O)Cc1cccs1 (centres undefined),.,.,.,49,.,.,22,.
O=C(O)COc1ccccc1/C=N/NC(=O)CSc1nc2ccccc2n1Cc1ccc(Cl)cc1,.,.,/,/,/,.,/,/
Cc1c(C(=O)N2CCOCC2)[nH]c2c1C(=O)CC(c1ccccc1Cl)C2 (centres undefined),/,.,.,24,41,.,.,18
CCC(c1nnnn1CCc1ccccc1)N(Cc1ccco1)Cc1cc2c(C)ccc(C)c2[nH]c1=O (centres undefined),.,.,.,.,.,.,/,/
COc1ccc(C(=O)Nc2ccc(Cl)cc2C(=O)NCc2ccco2)cc1OC,.,.,.,24.5,.,.,24.7,24.0
COc1cc2c(cc1NC(=O)c1ccccc1F)CCCC2,.,.,.,.,.,.,/,/
CCOc1ccc(C2CC(c3ccc(F)cc3)n3ncnc3N2)cc1 (centres undefined),.,.,.,.,.,.,/,/
Cc1cc(C)c2cc(C(=O)Nc3ccccc3)[nH]c2c1,.,.,/,/,/,.,/,/
Cc1ccc(C(=O)NC(=S)Nc2ccc(CN3CCCCC3)cc2)c(C)c1,.,.,/,24,.,.,.,27
CCOC(=O)CNC(c1ccccc1)c1cc(Br)ccc1NC(C)=O (centres undefined),.,.,/,47,.,.,.,.
COC(=O)[C@@]1(Cc2ccc(F)cc2)[C@H]2c3cc(C(=O)N(C)C)n(Cc4ccc(OC(F)(F)F)cc4)c3C[C@H]2CN1C(=O)c1ccccc1,.,.,.,34.9,.,.,.,.
CCOC(=O)c1[nH]c2c(c1-c1ccccc1)C(=O)CC(c1ccccc1)C2 (centres undefined),.,.,.,.,.,.,/,/
C=C(C)CSc1nnc(-c2cccc(S(=O)(=O)N(C)C)c2)n1-c1cc(OC)ccc1OC,.,.,.,26.4,.,.,.,.
Cc1ccc(Nc2nc(-c3c(C)nc4ncccn34)cs2)cc1,/,.,.,24,17,.,.,.
O=C(Nc1c2c(nn1-c1ccc(F)cc1)CS(=O)(=O)C2)C12CC3CC(CC(C3)C1)C2,.,.,.,33,.,.,.,.
N#C/C(=N\Nc1cccc(Cl)c1)C(=O)c1ccccc1,.,.,.,.,.,.,/,/
CCn1c(=O)cc(SCC(=O)N2CCN(c3ccccc3F)CC2)c2ccccc21,.,.,.,24,.,.,.,.
Cc1ccc(-c2cc3cccc[n+]3cc2-c2ccc(C)cc2)cc1,.,.,.,21.7,.,.,32.2,20.9
CC(=O)COc1ccc2c(-c3cccc([N+](=O)[O-])c3)cc(=O)oc2c1,.,.,/,.,.,.,/,/
O=C(Cc1cnc2ncnn2c1)N1CCc2c([nH]c3ccccc23)C1c1ccccc1F (centres undefined),.,.,/,.,.,.,/,/

# Compound activity (PubChem BioAssay)
